Reference: ChEMBL document CHEMBL3046507, “Synthesis and herbicidal activities of novel 3-N-substituted amino-6-methyl-4-(3-trifluoromethylphenyl)pyridazine derivatives” (2008)

Experiments:
Echinochloa crus-galli [1] = test: Herbicidal activity against Echinochloa crus-galli (barnyard grass) assessed as inhibition of fresh plant weight at 750 g/ha using preemergence protocol measured after 24 days under green house conditions; conditions: pre-emergence
Spirodela polyrhiza [2] = test: Inhibition of chlorophyll in Spirodela polyrhiza fronds at 1 ug/mL using light intensity of 45 uE/m2/s measured after 7 days; format: functional; conditions: 168 h
In short: (§1)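 Giant duckweed assay. Compound in DMF dropped onto filter paper, solvent evaporated 15 min, paper placed in flask with 15 mL fresh medium and shaken >10 min. 10 fronds inoculated per flask and grown 7 days at 23-26 °C, 16 h light/8 h dark, ca. 45 µE m^-2 s^-1. DMF plus medium served as control. Chl extracted in 96% ethanol overnight at 4 °C; OD read at 665 and 649 nm; content expressed as percent of control.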

Echinochloa crus-galli [3] = test: Herbicidal activity against Echinochloa crus-galli (barnyard grass) assessed as inhibition of fresh plant weight at 750 g/ha using postemergence protocol measured after 24 days under green house conditions; conditions: post-emergence
[4] = system: Brassica rapa subsp. oleifera; test: Herbicidal activity against Brassica rapa subsp. oleifera assessed as inhibition of fresh plant weight at 750 g/ha using postemergence protocol measured after 24 days under green house conditions; conditions: post-emergence
Digitaria [5] = test: Herbicidal activity against Digitaria adscendens assessed as inhibition of fresh plant weight at 750 g/ha using preemergence protocol measured after 24 days under green house conditions; conditions: in Digitaria adscendens, pre-emergence
Amaranthus retroflexus [6] = test: Herbicidal activity against Amaranthus retroflexus assessed as inhibition of fresh plant weight at 750 g/ha using preemergence protocol measured after 24 days under green house conditions; conditions: pre-emergence
Digitaria [7] = test: Herbicidal activity against Digitaria adscendens assessed as inhibition of fresh plant weight at 750 g/ha using postemergence protocol measured after 24 days under green house conditions; conditions: in Digitaria adscendens, post-emergence
[8] = system: Brassica rapa subsp. oleifera; test: Herbicidal activity against Brassica rapa subsp. oleifera assessed as inhibition of fresh plant weight at 750 g/ha using preemergence protocol measured after 24 days under green house conditions; conditions: pre-emergence
Spirodela polyrhiza [9] = test: Inhibition of chlorophyll in Spirodela polyrhiza fronds at 10 ug/mL using light intensity of 45 uE/m2/s measured after 7 days; format: functional; conditions: 168 h
In short: as §1

Amaranthus retroflexus [10] = test: Herbicidal activity against Amaranthus retroflexus assessed as inhibition of fresh plant weight at 750 g/ha using postemergence protocol measured after 24 days under green house conditions; conditions: post-emergence

| Compound | inhibition at 750 g/ha (Echinochloa crus-galli [1]) [%] | inhibition at 1 µg/mL (Spirodela polyrhiza [2]) [%] | inhibition at 750 g/ha (Echinochloa crus-galli [3]) [%] | inhibition at 750 g/ha [4] [%] | inhibition at 750 g/ha (Digitaria [5]) [%] | inhibition at 750 g/ha (Amaranthus retroflexus [6]) [%] | inhibition at 750 g/ha (Digitaria [7]) [%] | inhibition at 750 g/ha [8] [%] | inhibition at 10 µg/mL (Spirodela polyrhiza [9]) [%] | inhibition at 750 g/ha (Amaranthus retroflexus [10]) [%] |
| --- | --- | --- | --- | --- | --- | --- | --- | --- | --- | --- |
| Cc1cc(-c2cccc(C(F)(F)F)c2)c(Nc2cccc(Br)c2)nn1 | 0 | 100 | 0 | 17 | 0 | 0 | 0 | 14 | 100 | 30 |
| Cc1cc(-c2cccc(C(F)(F)F)c2)c(Nc2cccc(Cl)c2)nn1 | 0 | 100 | 7 | 63 | 0 | 12 | 5 | 3 | 100 | 38 |
| Cc1cc(-c2cccc(C(F)(F)F)c2)c(Nc2ccccc2Cl)nn1 | 2 | 82 | 24 | 93 | 0 | 10 | 19 | 9 | 100 | 41 |
| COc1ccc(Nc2nnc(C)cc2-c2cccc(C(F)(F)F)c2)cc1 | 5 | 100 | 28 | 44 | 2 | 55 | 89 | 13 | 100 | 27 |
| Cc1cc(-c2cccc(C(F)(F)F)c2)c(Nc2ccc(Br)cc2)nn1 | 15 | 59 | 13 | 36 | 14 | 54 | 26 | 26 | 63 | 45 |
| Cc1ccc(Nc2nnc(C)cc2-c2cccc(C(F)(F)F)c2)c(C)c1 | 0 | 69 | 25 | 22 | 7 | 0 | 11 | 10 | 72 | 0 |
| Cc1cc(-c2cccc(C(F)(F)F)c2)c(NCc2ccc(Cl)cc2)nn1 | 9 | 25 | 15 | 27 | 0 | 3 | 18 | 7 | 85 | 44 |
| Cc1cc(-c2cccc(C(F)(F)F)c2)c(NCCc2ccccc2)nn1 | 4 | 100 | 13 | 45 | 27 | 16 | 11 | 0 | 100 | 30 |
| COc1ccccc1Nc1nnc(C)cc1-c1cccc(C(F)(F)F)c1 | 0 | 62 | 11 | 6 | 0 | 4 | 0 | 9 | 82 | 30 |
